According to ChEMBL document CHEMBL4627393, “Discovery of Potent, Selective, and State-Dependent NaV1.7 Inhibitors with Robust Oral Efficacy in Pain Models: Structure-Activity Relationship and Optimization of Chroman and Indane Aryl Sulfonamides” (J Med Chem, 2020):
One block for each molecule: values may come before it.

How the values were obtained:
[1] = Metabolic stability in mouse liver microsomes assessed as metabolic rate at 1 uM preincubated for 5 mins followed by NADPH addition and measured up to 30 mins by LC/MS-MS analysis; assay type: ADME, Microsome; settings: 0.5 h
[2] = Cmax in BALB/c mouse at 10 mg/kg, po measured upto 24 hrs by LC/MS-MS analysis; assay type: ADME, organism-based; design: dose 10 mg/kg, route oral; settings: in vivo
[3] = Oral bioavailability in BALB/c mouse at 10 mg/kg measured upto 24 hrs by LC/MS-MS analysis; assay type: ADME, organism-based; settings: in vivo
Summary of the method: (§1)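 Pharmacokinetics were run with an IV dose of 1 mg/kg and a PO dose of 10 mg/kg. Parameters reported were AUClast, Cmax, CL, T1/2, Vss and %F.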

[4] = Metabolic stability in rat liver microsomes assessed as metabolic rate at 1 uM preincubated for 5 mins followed by NADPH addition and measured up to 30 mins by LC/MS-MS analysis; assay type: ADME, Microsome; settings: 0.5 h
[5] = AUClast in BALB/c mouse at 1 mg/kg, iv measured upto 24 hrs by LC/MS-MS analysis; assay type: ADME, organism-based; design: time < 24 hr, dose 1 mg/kg, route intravenous; settings: in vivo
[6] = Clearance in BALB/c mouse at 1 mg/kg, iv measured upto 24 hrs by LC/MS-MS analysis; assay type: ADME, organism-based; settings: in vivo
[7] = Cmax in BALB/c mouse at 1 mg/kg, iv measured upto 24 hrs by LC/MS-MS analysis; assay type: ADME, organism-based; design: dose 1 mg/kg, route intravenous; settings: in vivo
[8] = AUClast in BALB/c mouse at 10 mg/kg, po measured upto 24 hrs by LC/MS-MS analysis; assay type: ADME, organism-based; design: dose 10 mg/kg, time < 24 hr, route oral; settings: in vivo
[9] = Half life in BALB/c mouse at 1 mg/kg, iv measured upto 24 hrs by LC/MS-MS analysis; assay type: ADME, organism-based; settings: in vivo
[10] = Lipophilicity, log D of the compound; assay type: physicochemical; settings: octanol/water
[11] = Metabolic stability in human liver microsomes assessed as metabolic rate at 1 uM preincubated for 5 mins followed by NADPH addition and measured up to 30 mins by LC/MS-MS analysis; assay type: ADME, Microsome; settings: 0.5 h
[12] = Volume of distribution at steady state in BALB/c mouse at 1 mg/kg, iv measured upto 24 hrs by LC/MS-MS analysis; assay type: ADME, organism-based; settings: in vivo, read-out: Vdss; summary of the method: as §1
[13] = AUClast in Sprague-Dawley rat at 10 mg/kg, po measured upto 24 hrs by LC/MS-MS analysis; assay type: ADME, organism-based; design: time < 24 hr, dose 10 mg/kg, route oral; settings: in vivo
[14] = Cmax in Sprague-Dawley rat at 1 mg/kg, iv measured upto 24 hrs by LC/MS-MS analysis; assay type: ADME, organism-based; design: dose 1 mg/kg, route intravenous; settings: in vivo
[15] = Apparent permeability across apical to basolateral side in human Caco2 cells; assay type: ADME, cell-based; settings: Caco-2
[16] = Cmax in Sprague-Dawley rat at 10 mg/kg, po measured upto 24 hrs by LC/MS-MS analysis; assay type: ADME, organism-based; design: dose 10 mg/kg, route oral; settings: in vivo
[17] = Apparent permeability across basolateral to apical side in human Caco2 cells; assay type: ADME, cell-based; settings: Caco-2
[18] = AUClast in Beagle dog at 1 mg/kg, iv administered as infusion for 15 mins followed by compound washout and subsequent compound dosing at 5 mg/kg, po measured up to 24 hrs by LC/MS-MS analysis; assay type: ADME, organism-based, Canis lupus familiaris; settings: in vivo
[19] = Volume of distribution at steady state in Sprague-Dawley rat at 1 mg/kg, iv measured upto 24 hrs by LC/MS-MS analysis; assay type: ADME, organism-based; settings: in vivo, read-out: Vdss
[20] = Clearance in Beagle dog at 1 mg/kg, iv administered as infusion for 15 mins by LC/MS-MS analysis; assay type: ADME, organism-based, Canis lupus familiaris; settings: in vivo
[21] = Oral bioavailability in Sprague-Dawley rat at 10 mg/kg measured upto 24 hrs by LC/MS-MS analysis; assay type: ADME, organism-based; settings: in vivo; summary of the method: as §1
[22] = Cmax in Beagle dog at 1 mg/kg, iv administered as infusion for 15 mins followed by compound washout and subsequent compound dosing at 5 mg/kg, po measured up to 24 hrs by LC/MS-MS analysis; assay type: ADME, organism-based, Canis lupus familiaris; settings: in vivo
[23] = Bioavailability in Beagle dog at 1 mg/kg, iv administered as infusion for 15 mins followed by compound washout and subsequent compound dosing at 5 mg/kg, po measured up to 24 hrs by LC/MS-MS analysis; assay type: ADME, organism-based, Canis lupus familiaris; settings: in vivo
[24] = Volume of distribution at steady state in Beagle dog at 1 mg/kg, iv administered as infusion for 15 mins by LC/MS-MS analysis; assay type: ADME, organism-based, Canis lupus familiaris; settings: in vivo, read-out: Vdss; summary of the method: as §1
[25] = AUClast in Sprague-Dawley rat at 1 mg/kg, iv measured upto 24 hrs by LC/MS-MS analysis; assay type: ADME, organism-based; design: dose 1 mg/kg, time < 24 hr, route intravenous; settings: in vivo
[26] = Unbound drug concentration in plasma of formalin-induced C57BL/6 mouse model of nociceptive pain at 3 mg/kg, po administered 30 mins before formalin stimulation and measured after 40 mins; assay type: ADME, organism-based; settings: in vivo
Summary of the method: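 Mice were dosed orally at 3 mg/kg 30 min before formalin challenge. Nociceptive behaviour was scored at 0–5 min (phase I) and 10–40 min (phase II). Plasma was collected at the end of the study, and the unbound drug concentration was determined.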

[27] = Clearance in Sprague-Dawley rat at 1 mg/kg, iv measured upto 24 hrs by LC/MS-MS analysis; assay type: ADME, organism-based; settings: in vivo
[28] = AUClast in Beagle dog at 1 mg/kg, iv administered as infusion for 15 mins by LC/MS-MS analysis; assay type: ADME, organism-based, Canis lupus familiaris; design: dose 1 mg/kg, time 0 - last, route intravenous; settings: in vivo
[29] = Metabolic stability in monkey liver microsomes assessed as metabolic rate at 1 uM preincubated for 5 mins followed by NADPH addition and measured up to 30 mins by LC/MS-MS analysis; assay type: ADME, Macaca mulatta, Microsome; settings: rhesus monkey, 0.5 h
[30] = Cmax in Beagle dog at 1 mg/kg, iv administered as infusion for 15 mins by LC/MS-MS analysis; assay type: ADME, organism-based, Canis lupus familiaris; design: dose 1 mg/kg, route intravenous; settings: in vivo
[31] = Half life in Beagle dog at 1 mg/kg, iv administered as infusion for 15 mins by LC/MS-MS analysis; assay type: ADME, organism-based, Canis lupus familiaris; settings: in vivo
[32] = Metabolic stability in dog liver microsomes assessed as metabolic rate at 1 uM preincubated for 5 mins followed by NADPH addition and measured up to 30 mins by LC/MS-MS analysis; assay type: ADME, Canis lupus familiaris, Microsome; settings: 0.5 h
[33] = Half life in Sprague-Dawley rat at 1 mg/kg, iv measured upto 24 hrs by LC/MS-MS analysis; assay type: ADME, organism-based; settings: in vivo

SMILES: CN1CCN(c2cc(C(F)(F)F)ccc2[C@H]2CCOc3cc(S(=O)(=O)Nc4nccs4)ccc32)CC1
- logD [10]: 2.1

SMILES: O=C1COCCN1c1cc(C(F)(F)F)ccc1[C@H]1CCOc2cc(S(=O)(=O)Nc3nccs3)ccc21
- logD [10]: 1.8

SMILES: O=S(=O)(Nc1cccc(F)n1)c1ccc2c(c1)OCC[C@@H]2c1ccc(C(F)(F)F)cc1N1CCOCC1
- logD [10]: 4.1

More lines, now with the values ahead:

- Drug metabolism [1]: 0.04 nmol/min/mg
- Cmax [2]: 4200 nM
- bioavailability [3]: 95%
- Drug metabolism [4]: 0.05 nmol/min/mg
- AUC(0-t) at 24 h [5]: 2 µM·h
- clearance [6]: 14 mL/min/kg
- Cmax [7]: 800 nM
- AUC(0-t) at 24 h [8]: 19 µM·h
- half-life [9]: 2.8 h
- logD [10]: 3.2
- Drug metabolism [11]: 0.03 nmol/min/mg
- Vd [12]: 2.9 L/kg
SMILES: O=S(=O)(Nc1nccs1)c1ccc2c(c1)OCC[C@@H]2c1ccc(C(F)(F)F)cc1-c1ccc(F)nc1

- Drug metabolism [1]: 0.02 nmol/min/mg
- Cmax [2]: 3000 nM
- bioavailability [3]: 79%
- Drug metabolism [4]: 0.02 nmol/min/mg
- AUC(0-t) at 24 h [5]: 0.9 µM·h
- clearance [6]: 37 mL/min/kg
- Cmax [7]: 2200 nM
- AUC(0-t) at 24 h [8]: 7.1 µM·h
- half-life [9]: 0.4 h
- logD [10]: 2.3
- Drug metabolism [11]: 0.02 nmol/min/mg
- Vd [12]: 1 L/kg
SMILES: O=S(=O)(Nc1nccs1)c1ccc2c(c1)OCC[C@@H]2c1ccc(C(F)(F)F)cc1-n1ccnn1

- logD [10]: 2.2
SMILES: Cn1nccc1-c1cc(C(F)(F)F)ccc1[C@H]1CCOc2cc(S(=O)(=O)Nc3cccnn3)ccc21

- AUC(0-t) at 24 h [13]: 114 µM·h
- Cmax [14]: 2200 nM
- Papp A→B [15]: 28 ×10⁻⁶ cm/s
- Cmax [16]: 13000 nM
- Drug metabolism [1]: 0 nmol/min/mg
- Papp B→A [17]: 26.8 ×10⁻⁶ cm/s
- Cmax [2]: 15000 nM
- AUC(0-t) [18]: 117 µM·h
- Vd [19]: 0.9 L/kg
- clearance [20]: 0.5 mL/min/kg
- bioavailability [21]: 100%
- bioavailability [3]: 89%
- Drug metabolism [4]: 0.01 nmol/min/mg
- AUC(0-t) at 24 h [5]: 12 µM·h
- clearance [6]: 2.7 mL/min/kg
- Cmax [22]: 10000 nM
- Cmax [7]: 2000 nM
- AUC(0-t) at 24 h [8]: 107 µM·h
- bioavailability [23]: 40%
- half-life [9]: 4.2 h
- Vd [24]: 0.3 L/kg
- AUC(0-t) at 24 h [25]: 11 µM·h
- Cp(f) [26]: 728 nM
- clearance [27]: 3 mL/min/kg
- AUC(0-t) at 0.25 h [28]: 59 µM·h
- logD [10]: 3.7
- Drug metabolism [29]: 0.02 nmol/min/mg
- Drug metabolism [11]: 0 nmol/min/mg
- Cmax [30]: 6900 nM
- half-life [31]: 7.8 h
- Drug metabolism [32]: 0.01 nmol/min/mg
- half-life [33]: 4.2 h
- Vd [12]: 0.9 L/kg
SMILES: Cn1nccc1-c1cc(C(F)(F)F)ccc1[C@H]1CCOc2cc(S(=O)(=O)Nc3ncccn3)ccc21
